Key:
[1] = target: Pepsin A (Sus scrofa, UniProt P00791); assay: (§1) The compound was tested for inhibitory effect towards the pepsin hydrolysis of Horseradish peroxidase; parameters: species or system plant
In short: (§2)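 Pepsin (10 µg ≙ 35 units, freshly prepared) was mixed with DMSO serial dilutions of inhibitor (1.00 mg/mL solution, 1:10 then 1:2 steps), with horseradish peroxidase as protein substrate. Mixtures were serially diluted 1:2 in 0.05 N HCl, and residual peroxidase was read with o-phenylenediamine/H₂O₂ in 0.2 M phosphate pH 6.5 (15 min, room temperature, OD 492 nm). Pepstatin A served as reference. IC50 was determined.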

[2] = as §1; parameters: species or system plant; in short: as §2

Sequence of Pepsin A (P00791 whole entry): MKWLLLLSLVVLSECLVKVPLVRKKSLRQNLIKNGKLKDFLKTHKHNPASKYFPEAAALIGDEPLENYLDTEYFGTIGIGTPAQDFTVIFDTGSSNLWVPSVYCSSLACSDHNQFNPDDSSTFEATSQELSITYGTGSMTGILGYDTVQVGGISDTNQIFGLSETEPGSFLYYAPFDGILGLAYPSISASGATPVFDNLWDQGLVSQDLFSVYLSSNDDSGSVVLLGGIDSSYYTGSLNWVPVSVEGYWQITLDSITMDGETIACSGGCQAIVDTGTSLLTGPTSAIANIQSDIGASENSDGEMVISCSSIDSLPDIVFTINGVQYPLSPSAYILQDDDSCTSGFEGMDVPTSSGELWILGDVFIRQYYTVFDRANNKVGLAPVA

SMILES	IC50 [1]	IC50 [2]
CCCCCCC(O)[C@H](CC(C)C)NC(=O)[C@@H](NC(=O)[C@@H](NC(=O)CC(C)(C)C)C(C)C)C(C)C (stereo not given in full)	1.1 µM	
CCCCCCC(O)[C@H](CC(C)C)NC(=O)[C@@H](NC(=O)[C@@H](NC(=O)CC)C(C)C)C(C)C (stereo not given in full)	3.2 µM	
CCCCCCC(O)[C@H](CC(C)C)NC(=O)[C@@H](NC(=O)[C@@H](NC(=O)CCc1ccccc1)C(C)C)C(C)C (stereo not given in full)	0.73 µM	
CCCCCCC(O)[C@H](CC(C)C)NC(=O)[C@@H](NC(=O)[C@@H](NC(=O)C1CC1)C(C)C)C(C)C (stereo not given in full)		4.5 µM
CC(C)CC(=O)N[C@H](C(=O)N[C@H](C(=O)N[C@@H](CC(C)C)[C@@H](O)CC(=O)N[C@@H](C)C(=O)N[C@@H](CC(C)C)[C@@H](O)CC(=O)O)C(C)C)C(C)C [PEPSTATIN]		0.031 µM
CCCCCCC(O)[C@H](CC(C)C)NC(=O)[C@@H](NC(=O)[C@@H](NC(=O)CC(C)C)C(C)C)C(C)C (stereo not given in full)	0.92 µM	
CCCCCCC(O)[C@H](CC(C)C)NC(=O)[C@@H](NC(=O)[C@@H](NC(=O)C(C)C)C(C)C)C(C)C (stereo not given in full)	3.6 µM	
CCCCCCC(O)[C@H](CC(C)C)NC(=O)[C@@H](NC(=O)[C@@H](NC(=O)OC(C)(C)C)C(C)C)C(C)C (stereo not given in full)	0.21 µM	
CCCCCCC(O)[C@H](CC(C)C)NC(=O)[C@@H](NC(=O)[C@@H](NC(=O)OC(C)C)C(C)C)C(C)C (stereo not given in full)	1.2 µM	
CCCCCCC(O)[C@H](CC(C)C)NC(=O)[C@@H](NC(=O)[C@@H](NC(=O)OCc1ccccc1)C(C)C)C(C)C (stereo not given in full)	0.69 µM	

Reference: ChEMBL document CHEMBL1132234, “Simplified pepstatins: synthesis and evaluation of N-terminally modified analogues” (J Med Chem, 1999)
